Assay results published in ChEMBL document CHEMBL1795232, “Benzoxazinones as potent positive allosteric AMPA receptor modulators: part I” (Bioorg Med Chem Lett, 2011).
pKi: −log10 of the molar value.

How the values were obtained:
Rattus norvegicus [1] = species: Rattus norvegicus; experiment: Positive allosteric modulation at AMPA receptor in Sprague-Dawley rat embryonic hippocampal neuron assessed as concentration required to double the steady-state current induced by glutamate by patch-clamp assay; assay type: tissue-based; details: Hippocampus
Outline: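 Hippocampal neurons from E18 Sprague-Dawley rats, cultured 4-7 days, whole-cell voltage-clamped at -80 mV at room temperature. Cells were pretreated 20 s with saline or modulator by superfusion, then given 500 µM glutamate with or without modulator for 1 s. Mean plateau current at 600-900 ms was taken. EC2x is the concentration doubling the steady-state glutamate current.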

[2] = Displacement of [3H]AMPAKINE from AMPA receptor in rat forebrain
Rattus norvegicus [3] = species: Rattus norvegicus; experiment: Positive allosteric modulation at AMPA receptor in Sprague-Dawley rat adult hippocampal slice assessed as increase in field excitatory postsynaptic potential amplitude at 3 uM; assay type: tissue-based; details: Hippocampus
Outline: (§1)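 Transverse hippocampal slices from adult male Sprague-Dawley rats (4-6 weeks) held on nylon net in a rapid-flow linear interface chamber. Schaffer-commissural fibers stimulated with paired pulses (200 ms interval) at 0.05 Hz. After a 20-30 min stable baseline, compound infused 30 min, then washed out with control ACSF. DMSO stocks diluted into ACSF. Read-out was percentage increase in fEPSP amplitude.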

Rattus norvegicus [4] = species: Rattus norvegicus; experiment: Positive allosteric modulation at AMPA receptor in Sprague-Dawley rat adult hippocampal slice assessed as increase in field excitatory postsynaptic potential amplitude at 10 uM; assay type: tissue-based; details: Hippocampus; outline: as §1
Rattus norvegicus [5] = species: Rattus norvegicus; experiment: Positive allosteric modulation at AMPA receptor in Sprague-Dawley rat adult hippocampal slice assessed as increase in field excitatory postsynaptic potential amplitude at 1 uM; assay type: tissue-based; details: Hippocampus; outline: as §1
Rattus norvegicus [6] = species: Rattus norvegicus; experiment: Positive allosteric modulation at AMPA receptor in Sprague-Dawley rat adult hippocampal slice assessed as increase in field excitatory postsynaptic potential amplitude at 30 uM; assay type: tissue-based; details: Hippocampus; outline: as §1

SMILES	Activity (Rattus norvegicus [1]) [µM]	pKi [2]	further results
O=C1c2cc3c(cc2OC2CCCN12)OC1CCCN1C3=O (stereo unspecified)	2.6	–	–
COc1ccc(C(=O)N2CCCC2=O)cc1	> 1000	–	–
C#CCN1COc2cc3c(cc2C1=O)OC1CCCN1C3=O (stereo unspecified)	0.25	5.15	Activity (Rattus norvegicus [3]): 6%
O=C1c2cc3c(cc2OCN1C1CC1)C(=O)N1CCCC1O3 (stereo unspecified)	0.8	4.59	Activity (Rattus norvegicus [4]): 10%
CC(C)N1COc2cc3c(cc2C1=O)OC1CCCN1C3=O (stereo unspecified)	0.9	4.00	Activity (Rattus norvegicus [4]): 3%
O=C1c2cc3c(cc2OCN1C1CCCC1)C(=O)N1CCCC1O3 (stereo unspecified)	7	3.79	–
O=C1c2cc3c(cc2OC2CCCN12)C(=O)N1CCCC1O3 (stereo unspecified)	0.06	–	–
CCN1COc2cc3c(cc2C1=O)OC1CCCN1C3=O (stereo unspecified)	0.2	4.70	Activity (Rattus norvegicus [4]): 17%
O=C1c2cc3c(cc2OCN1CC(F)(F)F)C(=O)N1CCCC1O3 (stereo unspecified)	8.8	3.48	Activity (Rattus norvegicus [5]): 0%
O=C1c2cc3c(cc2OCN1CCF)C(=O)N1CCCC1O3 (stereo unspecified)	0.5	4.48	Activity (Rattus norvegicus [4]): 9%
O=C1c2cc3c(cc2OC2CCCN12)COCO3 (stereo unspecified)	1.1	–	–
CC(C)CN1COc2cc3c(cc2C1=O)OC1CCCN1C3=O (stereo unspecified)	41	–	–
NS(=O)(=O)c1cc2c(cc1Cl)NC(C1CC3C=CC1C3)NS2(=O)=O (stereo unspecified)	1.6	–	–
CCCN1COc2cc3c(cc2C1=O)OC1CCCN1C3=O (stereo unspecified)	2.5	4.15	Activity (Rattus norvegicus [5]): 0%
O=C1c2cc3c(cc2OC2CCCN12)OCOC3 (stereo unspecified)	22	–	–
O=C1NCOc2cc3c(cc21)OC1CCCN1C3=O (stereo unspecified)	5	3.65	Activity (Rattus norvegicus [6]): 5%
O=C1c2cc3c(cc2OC2CCCN12)OCCO3 (stereo unspecified)	2.3	–	–
CC(CNS(=O)(=O)C(C)C)c1ccc(-c2ccsc2)cc1 (stereo unspecified)	0.07	–	–
C=CCN1COc2cc3c(cc2C1=O)OC1CCCN1C3=O (stereo unspecified)	0.5	4.74	–
O=C1c2cc3c(cc2OC2CCCN12)CCCO3 (stereo unspecified)	1.1	–	–
CN1COc2cc3c(cc2C1=O)OC1CCCN1C3=O (stereo unspecified)	0.1	4.74	Activity (Rattus norvegicus [4]): 19%
